From PMC7003739 (Clinical Pharmacology in Drug Development, 2019)
Marks after values point to notes of the source that are not given here.

What was measured:
[1] = humans; cited from earlier work
[2] = Safety and tolerability; assay type: in vivo, human
Method in brief: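 Healthy Japanese volunteers (Cohort B) were randomised 3:1 to a single oral 15 mg test compound dose or matching placebo on day 1, then 15 mg BID for 5 days (single dose on the last day) or placebo. Adverse events (intensity and treatment relatedness), clinical observations and vital signs were monitored throughout. ECG was done at specified post-dose times. Physical examination was on day 0 and 72 h after the final dose.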

[3] = 15 mg BID over 14 days, healthy volunteers; cited from earlier work
[4] = Plasma PK after single oral doses; assay type: in vivo, human; conditions: for AUCinf, arithmetic mean (SD) / AUCinf, geometric mean (%CV) / Cmax, arithmetic mean (SD) / Cmax, geometric mean (%CV) / tmax, median (range) / t½, arithmetic mean (SD): n=6; for tmax, J‐W difference of median: Japanese‐Western
Method in brief: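 Healthy Japanese and Western volunteers took single oral doses of 1, 5 and 30 mg or placebo with 240 mL water on days 1, 4 and 7, with a 2-day washout. Heparinized blood was taken predose and at 0.25–48 h, centrifuged within 30 min at 4°C, and the plasma frozen at –20°C. Assay was LC-MS/MS (0.100–350 ng/mL), with values below the quantification limit set to zero. Japanese/Western geometric mean ratios came from log-scale ANOVA.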

[5] = Plasma PK after single and multiple doses; assay type: in vivo, human; conditions: Japanese, Cohort B; for AUCτ, arithmetic mean (SD) / AUCτ, geometric mean (%CV): τ 12 hours
[6] = Urinary PK; assay type: in vivo, human; conditions: for Ae6, arithmetic mean (SD) / Ae12, arithmetic mean (SD) / Ae24%, arithmetic mean (SD) / CLR, arithmetic mean (SD) / CLR, geometric mean (%CV) / CLR, median: Cohort A
[7] = Cohort B Japanese, 15 mg BID, N=6
[8] = Japanese, single oral 1 mg, Cohort A
[9] = Japanese, single oral 5 mg, Cohort A
[10] = Japanese, single oral 30 mg, Cohort A
[11] = Western, single oral 1 mg, Cohort A
[12] = Western, single oral 5 mg, Cohort A
[13] = Western, single oral 30 mg, Cohort A
[14] = day 8 multiple dose 15 mg BID for 5 days, n=6
[15] = Japanese, Cohort B, single 15 mg dose
[16] = Japanese, single oral 1 mg, n=6
[17] = Japanese, single oral 5 mg, n=5
[18] = Japanese, single oral 5 mg, n=6
[19] = Japanese, single oral 30 mg, n=6
[20] = Western, single oral 30 mg, n=6

SMILES: C[C@@H]1CCN(C(=O)CC#N)C[C@@H]1N(C)c1ncnc2[nH]ccc12 [tofacitinib]
- contribution of renal clearance to clearance [1]: approximately 30%
- Constipation, n (all causality) [2, 7]: 1
- Hunger, n (all causality) [2, 7]: 2
- Skin irritation, n (all causality) [2, 7]: 1
- adverse events of moderate intensity: skin irritation, events ([2]; Cohort B, single dose 15 mg, not considered related to study treatment): 1
- renal function (individual creatinine levels) following repeat administration ([2]; Japanese, Cohort B, 15 mg BID): renal function remained unaffected
- changes in vital signs or ECG measurements ([2]; whole study): no clinically significant changes
- clinically significant laboratory abnormalities ([2]; whole study): no volunteers had clinically significant laboratory abnormalities
- serious adverse events or deaths ([2]; whole study, Cohorts A and B): No serious adverse events or deaths were reported
- effect on glomerular filtration rate [3]: did not alter the glomerular filtration rate
- differences in systemic exposure (Cmax, AUCinf) between Japanese and Western volunteers ([4]; 1, 5, 30 mg single doses, analysis of variance): No significant differences
- AUCinf, arithmetic mean (SD) [4, 8]: 22.8 (6.37) ng ⋅ h/mL
- AUCinf, geometric mean (%CV) [4, 8]: 22.0 (28) ng ⋅ h/mL
- Cmax, arithmetic mean (SD) [4, 8]: 7.38 (1.05) ng/mL
- Cmax, geometric mean (%CV) [4, 8]: 7.32 (14) ng/mL
- tmax, median (range) [4, 8]: 0.75 (0.50‐2.00) h
- t½, arithmetic mean (SD) [4, 8]: 1.96 (0.240) h
- AUCinf, arithmetic mean (SD) [4, 9]: 114 (25.5) ng ⋅ h/mL
- AUCinf, geometric mean (%CV) [4, 9]: 111 (22) ng ⋅ h/mL
- Cmax, arithmetic mean (SD) [4, 9]: 43.1 (15.0) ng/mL
- Cmax, geometric mean (%CV) [4, 9]: 41.3 (35) ng/mL
- tmax, median (range) [4, 9]: 0.50 (0.50‐1.00) h
- t½, arithmetic mean (SD) [4, 9]: 2.49 (0.570) h
- AUCinf, arithmetic mean (SD) [4, 10]: 775 (203) ng ⋅ h/mL
- AUCinf, geometric mean (%CV) [4, 10]: 754 (26) ng ⋅ h/mL
- Cmax, arithmetic mean (SD) [4, 10]: 324 (82.7) ng/mL
- Cmax, geometric mean (%CV) [4, 10]: 315 (25) ng/mL
- tmax, median (range) [4, 10]: 0.50 (0.50‐1.00) h
- t½, arithmetic mean (SD) [4, 10]: 3.14 (0.497) h
- tmax, J‐W difference of median ([4]; single oral 1 mg, Cohort A): 0.00 h
- tmax, J‐W difference of median ([4]; single oral 5 mg, Cohort A): 0.00 h
- tmax, J‐W difference of median ([4]; single oral 30 mg, Cohort A): 0.00 h
- AUCinf, arithmetic mean (SD) [4, 11]: 22.9 (2.52) ng ⋅ h/mL
- AUCinf, geometric mean (%CV) [4, 11]: 22.8 (11) ng ⋅ h/mL
- Cmax, arithmetic mean (SD) [4, 11]: 7.53 (1.69) ng/mL
- Cmax, geometric mean (%CV) [4, 11]: 7.36 (22) ng/mL
- tmax, median (range) [4, 11]: 0.75 (0.50‐1.00) h
- t½, arithmetic mean (SD) [4, 11]: 2.14 (0.210) h
- AUCinf, arithmetic mean (SD) [4, 12]: 120 (16.8) ng ⋅ h/mL
- AUCinf, geometric mean (%CV) [4, 12]: 119 (14) ng ⋅ h/mL
- Cmax, arithmetic mean (SD) [4, 12]: 36.0 (9.78) ng/mL
- Cmax, geometric mean (%CV) [4, 12]: 34.9 (27) ng/mL
- tmax, median (range) [4, 12]: 0.50 (0.50‐2.00) h
- t½, arithmetic mean (SD) [4, 12]: 2.85 (0.691) h
- AUCinf, arithmetic mean (SD) [4, 13]: 797 (131) ng ⋅ h/mL
- AUCinf, geometric mean (%CV) [4, 13]: 788 (16) ng ⋅ h/mL
- Cmax, arithmetic mean (SD) [4, 13]: 269 (47.9) ng/mL
- Cmax, geometric mean (%CV) [4, 13]: 265 (18) ng/mL
- tmax, median (range) [4, 13]: 0.50 (0.50‐1.00) h
- t½, arithmetic mean (SD) [4, 13]: 3.50 (0.349) h
- geometric mean Cmax in Japanese higher than in Western volunteers ([4]; single 5 and 30 mg doses, Cohort A): approximately 19%
- increase of systemic exposure with dose ([4]; single oral doses 1, 5, 30 mg): approximately dose‐proportional
- drug accumulation upon repeat dosing ([5]; 15 mg BID): negligible drug accumulation
- time to steady state plasma concentration ([5]; 15 mg BID for 5 days): ≤ 24 h
- AUCinf, arithmetic mean (SD) ([5]; day 1 single dose 15 mg, n=6): 417 (133) ng ⋅ h/mL
- AUCinf, geometric mean (%CV) ([5]; day 1 single dose 15 mg, n=6): 399 (32) ng ⋅ h/mL
- Cmax, arithmetic mean (SD) ([5]; day 1 single dose 15 mg, n=6): 149 (50.6) ng/mL
- Cmax, geometric mean (%CV) ([5]; day 1 single dose 15 mg, n=6): 141 (34) ng/mL
- tmax, median (range) ([5]; day 1 single dose 15 mg, n=6): 0.75 (0.50‐1.00) h
- t½, arithmetic mean (SD) ([5]; day 1 single dose 15 mg, n=6): 3.14 (0.672) h
- AUCτ, arithmetic mean (SD) ([5]; day 1 single dose 15 mg, n=6): 403 (128) ng ⋅ h/mL
- AUCτ, geometric mean (%CV) ([5]; day 1 single dose 15 mg, n=6): 387 (32) ng ⋅ h/mL
- Cmax, arithmetic mean (SD) [5, 14]: 143 (45.9) ng/mL
- Cmax, geometric mean (%CV) [5, 14]: 136 (32) ng/mL
- tmax, median (range) [5, 14]: 0.75 (0.50‐1.00) h
- t½, arithmetic mean (SD) [5, 14]: 3.28 (0.544) h
- AUCτ, arithmetic mean (SD) [5, 14]: 457 (116) ng ⋅ h/mL
- AUCτ, geometric mean (%CV) [5, 14]: 445 (25) ng ⋅ h/mL
- CLR reduction after multiple‐dose vs single‐dose administration, average ([6]; Japanese, Cohort B, 15 mg): 24%
- CLR, geometric mean [SD] ([6]; Japanese, Cohort B, multiple dose 15 mg BID): 120 mL/min
- Ae24%, arithmetic mean (SD) percentage of unchanged tofacitinib excreted in urine 24 hours after dose [6, 15]: 27.1%
- CLR, geometric mean [SD] [6, 15]: 158 mL/min
- Mean CLR decrease with increasing dose ([6]; Japanese, single doses 1 to 30 mg (162 to 148 mL/min)): 8.6%
- Ae6, arithmetic mean (SD) [6, 16]: 0.191 (0.0469) mg
- Ae12, arithmetic mean (SD) [6, 16]: 0.215 (0.0527) mg
- Ae24%, arithmetic mean (SD) [6, 16]: 22.0%
- CLR, arithmetic mean (SD) [6, 16]: 166 (45.2) mL/min
- CLR, geometric mean (%CV) [6, 16]: 162 (27) mL/min
- CLR, median [6, 16]: 144 mL/min
- Ae24%, arithmetic mean (SD) ([6]; Japanese, single oral 1 mg, n=6, listed as Tofacitinib): 22.0 (5.34) %
- Ae12, arithmetic mean (SD) [6, 17]: 0.995 ^c (0.367) mg
- Ae24%, arithmetic mean (SD) [6, 17]: 20.4%
- CLR, geometric mean (%CV) [6, 17]: 134 ^c (25) mL/min
- Ae24%, arithmetic mean (SD) ([6]; Japanese, single oral 5 mg, n=5, listed as Tofacitinib): 20.4 ^c (7.51) %
- Ae6, arithmetic mean (SD) [6, 18]: 0.890 (0.327) mg
- CLR, arithmetic mean (SD) [6, 18]: 137 (33.8) mL/min
- CLR, median [6, 18]: 136 mL/min
- Ae6, arithmetic mean (SD) [6, 19]: 5.59 (0.832) mg
- Ae12, arithmetic mean (SD) [6, 19]: 6.46 (0.791) mg
- Ae24%, arithmetic mean (SD) [6, 19]: 22.5%
- CLR, arithmetic mean (SD) [6, 19]: 153 (41.8) mL/min
- CLR, geometric mean (%CV) [6, 19]: 148 (27) mL/min
- CLR, median [6, 19]: 149 mL/min
- Ae24%, arithmetic mean (SD) ([6]; Japanese, single oral 30 mg, n=6, listed as Tofacitinib): 22.5 (3.00) %
- Mean CLR decrease with increasing dose ([6]; Western, single doses 1 to 30 mg (160 to 124 mL/min)): 22.5%
- Ae24%, arithmetic mean (SD) ([6]; Western, single oral 1 mg, n=5): 21.2%
- CLR, geometric mean (%CV) ([6]; Western, single oral 1 mg, n=5): 160 ^c (11) mL/min
- Ae24%, arithmetic mean (SD) ([6]; Western, single oral 1 mg, n=5, listed as Tofacitinib): 21.2 ^c (0.865) %
- Ae6, arithmetic mean (SD) ([6]; Western, single oral 1 mg, n=6): 0.169 (0.0128) mg
- Ae12, arithmetic mean (SD) ([6]; Western, single oral 1 mg, n=6): 0.199 (0.0127) mg
- CLR, arithmetic mean (SD) ([6]; Western, single oral 1 mg, n=6): 161 (17.7) mL/min
- CLR, median ([6]; Western, single oral 1 mg, n=6): 158 mL/min
- Ae12, arithmetic mean (SD) ([6]; Western, single oral 5 mg, n=5): 0.919 ^c (0.265) mg
- Ae24%, arithmetic mean (SD) ([6]; Western, single oral 5 mg, n=5): 19.9%
- CLR, geometric mean (%CV) ([6]; Western, single oral 5 mg, n=5): 136 ^c (29) mL/min
- Ae24%, arithmetic mean (SD) ([6]; Western, single oral 5 mg, n=5, listed as Tofacitinib): 19.9 ^c (5.15) %
- Ae6, arithmetic mean (SD) ([6]; Western, single oral 5 mg, n=6): 0.744 (0.224) mg
- CLR, arithmetic mean (SD) ([6]; Western, single oral 5 mg, n=6): 141 (40.6) mL/min
- CLR, median ([6]; Western, single oral 5 mg, n=6): 148 mL/min
- Ae6, arithmetic mean (SD) [6, 20]: 4.15 (1.11) mg
- Ae12, arithmetic mean (SD) [6, 20]: 5.63 (1.28) mg
- Ae24%, arithmetic mean (SD) [6, 20]: 19.8%
- CLR, arithmetic mean (SD) [6, 20]: 127 (30.1) mL/min
- CLR, geometric mean (%CV) [6, 20]: 124 (24) mL/min
- CLR, median [6, 20]: 127 mL/min
- Ae24%, arithmetic mean (SD) ([6]; Western, single oral 30 mg, n=6, listed as Tofacitinib): 19.8 (4.11) %
- percentage of unchanged tofacitinib excreted in urine ([6]; over 24 hours after single‐dose administration, across doses and ethnicities): approximately 20%
